Assays:
[1] = Drug distribution in eyes of C57BL/6J mouse bearing mouse B16F0 cells at 18 to 20 MBq, iv measured over 72 hrs by SPECT imaging study; assay type: ADME, organism-based, Eye; conditions: in vivo
Method in brief: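 Female C57BL/6J mice (5–6 weeks) were inoculated s.c. on the left flank with 3 × 10^5 B16F0 cells in PBS and used after 11 days, with tumors 2–12 mm. Each received 18–20 MBq in 100 μL by lateral tail vein (n = 3 per tracer). Planar SPECT was done under isoflurane at 10–60 min, 3, 6, 24, 48 and 72 h. ROI pixel values were decay-corrected.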

[2] = system: Mus musculus; test: Biodistribution in thyroid gland of C57BL/6J mouse bearing mouse B16F0 cells at 0.37 to 1.85 MBq, iv after 16 hrs by gamma counting method; assay type: ADME, organism-based; conditions: in vivo
Method in brief: (§1)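 Female C57BL/6J mice (5−6 weeks), s.c. inoculated on left flank with 3 × 10^5 B16F0 cells in Ca2+/Mg2+-free PBS, used 11 days later (tumors 2−12 mm). Radiotracer given via tail vein in 100 μL (~0.37 MBq for 1−24 h, 1.85 MBq for 48 h). Organs dissected, weighed, γ-counted, decay corrected. Expressed as % ID/g against injected-dose dilutions. Mean ± SEM, n = 5.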

[3] = system: Liver; test: Biodistribution in liver of C57BL/6J mouse bearing mouse B16F0 cells at 0.37 to 1.85 MBq, iv after 16 hrs by gamma counting method; assay type: ADME, organism-based; conditions: in vivo; method in brief: as §1
[4] = system: Kidney; test: Biodistribution in kidney of C57BL/6J mouse bearing mouse B16F0 cells at 0.37 to 1.85 MBq, iv after 24 hrs by gamma counting method; assay type: ADME, organism-based; conditions: in vivo; method in brief: as §1
[5] = system: Mus musculus; test: Biodistribution in thyroid gland of C57BL/6J mouse bearing mouse B16F0 cells at 0.37 to 1.85 MBq, iv after 3 hrs by gamma counting method; assay type: ADME, organism-based; conditions: in vivo; method in brief: as §1
[6] = Ratio of AUC in tumor to eyes of C57BL/6J mouse bearing mouse B16F0 cells at 0.37 to 1.85 MBq, iv by gamma counting method; assay type: ADME, organism-based; conditions: in vivo
Method in brief: (§2)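 Biodistribution in B16F0-bearing C57BL/6J mice given i.v. tail-vein tracer (~0.37 MBq for 1–24 h, 1.85 MBq for 48 h). Sacrifice at 1, 3, 6, 16, 24 and 48 h, then organs dissected, weighed and γ-counted as decay-corrected % ID/g. Tumor AUC divided by each organ AUC; mean of ratios ± SEM, n = 5.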

[7] = Ratio of AUC in tumor to bone of C57BL/6J mouse bearing mouse B16F0 cells at 0.37 to 1.85 MBq, iv by gamma counting method; assay type: ADME, organism-based; conditions: in vivo; method in brief: as §2
[8] = system: Mus musculus; test: Biodistribution in thyroid gland of C57BL/6J mouse bearing mouse B16F0 cells at 0.37 to 1.85 MBq, iv after 6 hrs by gamma counting method; assay type: ADME, organism-based; conditions: in vivo; method in brief: as §1
[9] = system: Mus musculus; test: Biodistribution in small gastrointestinal tract of C57BL/6J mouse bearing mouse B16F0 cells at 0.37 to 1.85 MBq, iv after 3 hrs by gamma counting method; assay type: ADME, organism-based, Small intestine; conditions: in vivo; method in brief: as §1
[10] = Stability in eyes of C57BL/6J mouse bearing mouse B16F0 cells assessed as intact parent compound level at 0.37 to 1.85 MBq, iv after 3 hrs by radio-HPLC and radio-TLC method; assay type: ADME, organism-based, Eye; conditions: in the assay text read “20 MBq” for “0.37 to 1.85 MBq”, read-out: Stability
Method in brief: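 Tumor-bearing C57BL/6J mice were sampled 3 and 24 h after i.v. tracer. Tissue was sonicated in CH3CN/water (3:2) with cold iodo standard and KI, then centrifuged. Urine was diluted and spiked; plasma was spiked, with CH3CN precipitation for TLC. Intact fraction came from silica radio-TLC (spot matching standard Rf) and radio-HPLC with precolumn/C18 column switching.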

[11] = system: Liver; test: Biodistribution in liver of C57BL/6J mouse bearing mouse B16F0 cells at 0.37 to 1.85 MBq, iv after 6 hrs by gamma counting method; assay type: ADME, organism-based; conditions: in vivo; method in brief: as §1
[12] = system: Mus musculus; test: Biodistribution in small gastrointestinal tract of C57BL/6J mouse bearing mouse B16F0 cells at 0.37 to 1.85 MBq, iv after 16 hrs by gamma counting method; assay type: ADME, organism-based, Small intestine; conditions: in vivo; method in brief: as §1
[13] = system: Spleen; test: Biodistribution in spleen of C57BL/6J mouse bearing mouse B16F0 cells at 0.37 to 1.85 MBq, iv after 6 hrs by gamma counting method; assay type: ADME, organism-based; conditions: in vivo; method in brief: as §1
[14] = Retention time of the compound by HPLC method; assay type: physicochemical
[15] = system: Kidney; test: Biodistribution in kidney of C57BL/6J mouse bearing mouse B16F0 cells at 0.37 to 1.85 MBq, iv after 6 hrs by gamma counting method; assay type: ADME, organism-based; conditions: in vivo; method in brief: as §1
[16] = system: Mus musculus; test: Biodistribution in large gastrointestinal tract of C57BL/6J mouse bearing mouse B16F0 cells at 0.37 to 1.85 MBq, iv after 48 hrs by gamma counting method; assay type: ADME, organism-based; conditions: in vivo; method in brief: as §1
[17] = system: Mus musculus; test: Biodistribution in thyroid gland of C57BL/6J mouse bearing mouse B16F0 cells at 0.37 to 1.85 MBq, iv after 48 hrs by gamma counting method; assay type: ADME, organism-based; conditions: in vivo; method in brief: as §1
[18] = system: Spleen; test: Biodistribution in spleen of C57BL/6J mouse bearing mouse B16F0 cells at 0.37 to 1.85 MBq, iv after 3 hrs by gamma counting method; assay type: ADME, organism-based; conditions: in vivo; method in brief: as §1
[19] = system: Mus musculus; test: Biodistribution in large gastrointestinal tract of C57BL/6J mouse bearing mouse B16F0 cells at 0.37 to 1.85 MBq, iv after 6 hrs by gamma counting method; assay type: ADME, organism-based; conditions: in vivo; method in brief: as §1
[20] = system: Mus musculus; test: Biodistribution in eyes of C57BL/6J mouse bearing mouse B16F0 cells at 0.37 to 1.85 MBq, iv after 3 hrs by gamma counting method; assay type: ADME, organism-based, Eye; conditions: in vivo; method in brief: as §1
[21] = system: Mus musculus; test: Biodistribution in thyroid gland of C57BL/6J mouse bearing mouse B16F0 cells at 0.37 to 1.85 MBq, iv after 1 hr by gamma counting method; assay type: ADME, organism-based; conditions: in vivo; method in brief: as §1
[22] = system: Mus musculus; test: Biodistribution in tumor of C57BL/6J mouse bearing mouse B16F0 cells at 0.37 to 1.85 MBq, iv after 48 hrs by gamma counting method; assay type: ADME, organism-based; conditions: in vivo; method in brief: as §1
[23] = Ratio of AUC in tumor to thyroid gland of C57BL/6J mouse bearing mouse B16F0 cells at 0.37 to 1.85 MBq, iv by gamma counting method; assay type: ADME, organism-based; conditions: in vivo; method in brief: as §2
[24] = system: Mus musculus; test: Biodistribution in tumor of C57BL/6J mouse bearing mouse B16F0 cells at 0.37 to 1.85 MBq, iv after 3 hrs by gamma counting method; assay type: ADME, organism-based; conditions: in vivo; method in brief: as §1
[25] = system: Kidney; test: Biodistribution in kidney of C57BL/6J mouse bearing mouse B16F0 cells at 0.37 to 1.85 MBq, iv after 1 hr by gamma counting method; assay type: ADME, organism-based; conditions: in vivo; method in brief: as §1
[26] = Ratio of AUC in tumor to skin of C57BL/6J mouse bearing mouse B16F0 cells at 0.37 to 1.85 MBq, iv by gamma counting method; assay type: ADME, organism-based; conditions: in vivo; method in brief: as §2
[27] = system: Mus musculus; test: Biodistribution in small gastrointestinal tract of C57BL/6J mouse bearing mouse B16F0 cells at 0.37 to 1.85 MBq, iv after 1 hr by gamma counting method; assay type: ADME, organism-based, Small intestine; conditions: in vivo; method in brief: as §1
[28] = system: Spleen; test: Biodistribution in spleen of C57BL/6J mouse bearing mouse B16F0 cells at 0.37 to 1.85 MBq, iv after 16 hrs by gamma counting method; assay type: ADME, organism-based; conditions: in vivo; method in brief: as §1
[29] = system: Mus musculus; test: Biodistribution in eyes of C57BL/6J mouse bearing mouse B16F0 cells at 0.37 to 1.85 MBq, iv after 24 hrs by gamma counting method; assay type: ADME, organism-based, Eye; conditions: in vivo; method in brief: as §1

Drug uptake [1] | Drug uptake [2] [% ID/g] | Drug uptake [3] [% ID/g] | Drug uptake [4] [% ID/g] | Drug uptake [5] [% ID/g] | Ratio [6] | Ratio [7] | Drug uptake [8] [% ID/g] | Drug uptake [9] [% ID/g] | remaining at 3 h [10] [%] | Drug uptake [11] [% ID/g] | Drug uptake [12] [% ID/g] | Drug uptake [13] [% ID/g] | Retention_time [14] [min] | Drug uptake [15] [% ID/g] | Drug uptake [16] [% ID/g] | Drug uptake [17] [% ID/g] | Drug uptake [18] [% ID/g] | Drug uptake [19] [% ID/g] | Drug uptake [20] [% ID/g] | SMILES | also measured
Active | 1 | 0.7 | 0.5 | 1.5 | 0.42 | 25 | 2.8 | 15.2 | 90 | 3.1 | 0.5 | 0.4 | 16.7 | 4.1 | 0.1 | 3.4 | 0.5 | 23.1 | 18.5 | O=C(CN1Cc2ccccc2C1=O)N1C[C@H]2CN(Cc3ccc([123I])cc3)C[C@H]2C1 | Drug uptake [21]: 1.9 % ID/g; Drug uptake [22]: 5 % ID/g; Ratio [23]: 6; Drug uptake [24]: 10.8 % ID/g; Drug uptake [25]: 15.8 % ID/g; Ratio [26]: 23.1; Drug uptake [27]: 21.4 % ID/g; Drug uptake [28]: 0.2 % ID/g; Drug uptake [29]: 18.4 % ID/g
Active | 2.5 | 0.9 | 1 | 2.7 | 0.52 | 65.5 | 2.7 | 63.8 | 60 | 6.3 | 1.4 | 1 | 16.6 | 10 | 0.2 | 2.1 | 2 | 87.1 | 56.4 | O=C(c1ccc2c(n1)NCCC2)N1CCN(Cc2ccc([123I])cc2)CC1 | Drug uptake [21]: 5.1 % ID/g; Drug uptake [22]: 5.6 % ID/g; Ratio [23]: 7.2; Drug uptake [24]: 32.1 % ID/g; Drug uptake [25]: 15.6 % ID/g; Ratio [26]: 40.9; Drug uptake [27]: 45.6 % ID/g; Drug uptake [28]: 0.3 % ID/g; Drug uptake [29]: 30.8 % ID/g
Active | 1.6 | 2.4 | 1.4 | 2.2 | 0.47 | 44 | 3.5 | 14.1 | 60 | 10.1 | 1.3 | 2.1 | 12.2 | 5.2 | 0.3 | 5.3 | 2.3 | 18.6 | 36 | O=C(c1ccc2cccnc2n1)N1CCN(Cc2ccc([123I])cc2)CC1 | Drug uptake [21]: 2.3 % ID/g; Drug uptake [22]: 13.1 % ID/g; Ratio [23]: 5; Drug uptake [24]: 20 % ID/g; Drug uptake [25]: 7.5 % ID/g; Ratio [26]: 45.3; Drug uptake [27]: 14.4 % ID/g; Drug uptake [28]: 0.8 % ID/g; Drug uptake [29]: 35.1 % ID/g
Active | 2.3 | 7.1 | 1.9 | 3.4 | 0.44 | 65.8 | 3.1 | 12 | 90 | 35.1 | 3.7 | 3.6 | 14.8 | 5 | 0.6 | 2.4 | 7.6 | 17.6 | 20.8 | O=C(CN1Cc2ccccc2C1=O)NC1CCN(Cc2ccc([123I])cc2)CC1 | Drug uptake [21]: 3.4 % ID/g; Drug uptake [22]: 13.2 % ID/g; Ratio [23]: 5.8; Drug uptake [24]: 11.6 % ID/g; Drug uptake [25]: 8 % ID/g; Ratio [26]: 24.4; Drug uptake [27]: 11.9 % ID/g; Drug uptake [28]: 1.3 % ID/g; Drug uptake [29]: 41.4 % ID/g

Reference: ChEMBL document CHEMBL3588831, “Synthesis and in Vivo Evaluation of [123I]Melanin-Targeted Agents” (J Med Chem, 2015)
